# Measurements as given in ChEMBL document CHEMBL1155455.
# Active and inactive are the calls of the source. No cut-off for these calls is given here.
# Experiments:
# Rattus norvegicus [1] = experiment: Antidiuretic activity in sc dosed Sprague-Dawley rat assessed as inhibition of U50488-induced urine output administered immediately after water loading measured after 5 hrs on week 1; format: functional, organism-based
# How it was run: (§1)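 Adult male Sprague-Dawley rats, groups of four. […] Urine collected hourly for 5 h in metabolic chambers, at week 0 and week 1 without redosing. Analysis by repeated-measures ANOVA and Dunnett's test.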
# Rattus norvegicus [2] = experiment: Antidiuretic activity in sc dosed Sprague-Dawley rat assessed as inhibition of U50488-induced urine output administered immediately after water loading measured 5 hrs after first dose; format: functional, organism-based; how it was run: as §1
SMILES,Activity (Rattus norvegicus [1]),Activity (Rattus norvegicus [2])
CC(C)[C@@H](CN1CC[C@@](C)(c2cccc(O)c2)[C@@H](C)C1)NC(=O)[C@H]1Cc2ccc(O)cc2CN1,Dose-dependent effect,Dose-dependent effect
CC(C)[C@@H](CN1CC[C@@](C)(c2cccc(O)c2)[C@@H](C)C1)NC(=O)[C@@H]1CCc2cc(O)ccc2C1,inactive,Dose-dependent effect
